ChEMBL document CHEMBL1154876, “Synthesis and antimicrobial studies on novel sulfonamides containing 4-azidomethyl coumarin” (2010)
Converted amounts (≈) assume the structure as drawn.

Tests used:
Format in all cases: functional
Aspergillus niger = assay: Antifungal activity against Aspergillus niger after 48 to 72 hrs by broth microdilution method
In short: (§1)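 Test compounds were prepared as 10 mg/ml DMSO stocks and serially diluted twofold in Sabouraud's dextrose broth over 500, 250, 125, 62.5, 31.25, 16, 8, 4, 2 and 1, alongside fluconazole as reference. Plates were inoculated with 1–5 × 10⁴ cfu/ml and held at 25 °C for 48–72 h. The MIC was the lowest concentration showing no visible growth.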

Mucor = assay: Antifungal activity against Mucor fuscus after 48 to 72 hrs by broth micro dilution method; in short: as §1
Aspergillus fumigatus = assay: Antifungal activity against Aspergillus fumigatus after 48 to 72 hrs by broth microdilution method; in short: as §1
Escherichia coli = assay: Antibacterial activity against Escherichia coli MTCC 1089 after 18 hrs by broth microdilution method; conditions: MTCC 1089, 18 h
Bacillus subtilis = assay: Antibacterial activity against Bacillus subtilis MTCC 297 after 18 hrs by broth microdilution method; conditions: MTCC 297, 18 h
Enterococcus faecalis = assay: Antibacterial activity against Streptococcus faecalis MTCC 3382 after 18 hrs by broth microdilution method; conditions: MTCC 3382, 18 h
Fusarium oxysporum = assay: Antifungal activity against Fusarium oxysporum after 48 to 72 hrs by broth microdilution method; in short: as §1
Klebsiella pneumoniae = assay: Antibacterial activity against Klebsiella pneumoniae MTCC 3384 after 18 hrs by broth microdilution method; conditions: MTCC 3384, 18 h
Pseudomonas aeruginosa = assay: Antibacterial activity against Pseudomonas aeruginosa MTCC 1034 after 18 hrs by broth microdilution method; conditions: MTCC 1034, 18 h
Candida albicans = assay: Antifungal activity against Candida albicans after 48 to 72 hrs by broth microdilution method; in short: as §1
Penicillium chrysogenum = assay: Antifungal activity against Penicillium chrysogenum after 48 to 72 hrs by broth microdilution method; in short: as §1
Staphylococcus aureus = assay: Antibacterial activity against Staphylococcus aureus MTCC 3160 after 18 hrs by broth microdilution method; conditions: MTCC 3160, 18 h

| MIC (Aspergillus niger) [µg/mL] | MIC (Mucor) [µg/mL] | MIC (Aspergillus fumigatus) [µg/mL] | MIC (Escherichia coli) [µg/mL] | MIC (Bacillus subtilis) [µg/mL] | MIC (Enterococcus faecalis) [µg/mL] | MIC (Fusarium oxysporum) [µg/mL] | MIC (Klebsiella pneumoniae) [µg/mL] | MIC (Pseudomonas aeruginosa) [µg/mL] | MIC (Candida albicans) [µg/mL] | MIC (Penicillium chrysogenum) [µg/mL] | MIC (Staphylococcus aureus) [µg/mL] | Compound |
| --- | --- | --- | --- | --- | --- | --- | --- | --- | --- | --- | --- | --- |
| > 500 | 250 (≈ 556 µM) | > 500 | > 500 | > 500 | 1 (≈ 2.23 µM) | 1 (≈ 2.23 µM) | 1 (≈ 2.23 µM) | 1 (≈ 2.23 µM) | 125 (≈ 278 µM) | 16 (≈ 35.6 µM) | 16 (≈ 35.6 µM) | Cc1cc2oc(=O)cc(CN=[N+]=[N-])c2cc1S(=O)(=O)Nc1ccc(Br)cc1 |
| 8 (≈ 21.6 µM) | 4 (≈ 10.8 µM) | 8 (≈ 21.6 µM) | 125 (≈ 337 µM) | 31.2 (≈ 84.4 µM) | 31.2 (≈ 84.4 µM) | 4 (≈ 10.8 µM) | 125 (≈ 337 µM) | 125 (≈ 337 µM) | 16 (≈ 43.2 µM) | 2 (≈ 5.4 µM) | 4 (≈ 10.8 µM) | Cc1cc2oc(=O)cc(CN=[N+]=[N-])c2cc1S(=O)(=O)Nc1ccccc1 |
| 8 (≈ 25.5 µM) | 2 (≈ 6.38 µM) | 8 (≈ 25.5 µM) | 125 (≈ 398 µM) | 31.2 (≈ 99.6 µM) | 31.2 (≈ 99.6 µM) | 2 (≈ 6.38 µM) | 125 (≈ 398 µM) | 125 (≈ 398 µM) | 8 (≈ 25.5 µM) | 4 (≈ 12.8 µM) | 4 (≈ 12.8 µM) | Cc1cc2oc(=O)cc(CN=[N+]=[N-])c2cc1S(=O)(=O)Cl |
| 16 (≈ 40 µM) | 31.2 (≈ 78 µM) | 62.5 (≈ 156 µM) | 250 (≈ 624 µM) | > 500 | 1 (≈ 2.5 µM) | 1 (≈ 2.5 µM) | 62.5 (≈ 156 µM) | 125 (≈ 312 µM) | 31.2 (≈ 78 µM) | > 500 | 31.2 (≈ 78 µM) | COc1ccccc1NS(=O)(=O)c1cc2c(CN=[N+]=[N-])cc(=O)oc2cc1C |
